Structures are written as SMILES. pIC50: −log10 of the molar value. Values after ≈ are worked out from the molar mass of the structure shown.

The subject of the first data set is Liver. The data set is described as follows: Drug metabolism in BALB/c mouse liver microsomes assessed as N-dealkylation on tertiary amine at 1 uM in presence of NADPH by mass spectrometric analysis. Type of data set: ADME, microsome.
Conditions: not given
In outline:
(§1)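 Compound at 1 μM with 0.35 mg/ml male BALB/c mouse liver microsomes, 1 mM NADPH, 100 mM phosphate pH 7.4, 37 °C, 30 min; triplicate. Stopped by ice-cold acetonitrile with carbamazepine internal standard; parent loss by LC-MS/MS (ESI positive, MRM) as % remaining; scan data screened for putative metabolite fragments.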
On to `CN(Cc1ccc(CNc2ccnc3cc(C#N)ccc23)cc1)Cc1ccccn1`, for which the Drug metabolism result was “Metabolite_Detected”.

A further data set has as its system Plasmodium falciparum. The data set is described as follows: Antiplasmodial activity against chloroquine-sensitive synchronized trophozoite stage of Plasmodium falciparum NF54 after 48 hrs by NBT dye based LDH assay. It is filed as functional. As to conditions: NF54, 48 h.
Consider `CN(Cc1ccc(CNc2ccnc3cc(C#N)ccc23)cc1)Cc1ccccn1`, for which the pIC50 – broadly, the IC50 on a negative log10 scale, so that one unit is a factor of ten – is 7.12.

With `C[C@H]1[C@H](OC(=O)CCC(=O)O)O[C@@H]2O[C@@]3(C)CC[C@H]4[C@H](C)CC[C@@H]1[C@@]24OO3` [ARTESUNATE], the pIC50 was 8.25.

Test system in the next data set: not listed separately
Description: Selectivity index, ratio of IC50 for CHO cells to IC50 for chloroquine-sensitive synchronized trophozoite stage of Plasmodium falciparum NF54. Type of data set: toxicity. The following applies: hamster; read-out: Ratio IC50.
Turning to `CN(Cc1ccc(CNc2ccnc3cc(C#N)ccc23)cc1)Cc1ccccn1`, the selectivity ratio is 146.

Test system in the next data set: not listed separately
Description: n-Octanol-buffer distribution coefficient, log D of the compound at pH 5 incubated for 4 hrs by UV-vis based shake flask method. Type of data set: physicochemical.
Conditions: not given
For `CN(Cc1ccc(CNc2ccnc3cc(C#N)ccc23)cc1)Cc1ccccn1`, the logD – broadly, lipophilicity at a set pH, counting ionised and neutral species – at 4 h was found to be 1.

Test system in the next data set: not listed separately
The data set is described as follows: n-Octanol-buffer distribution coefficient, log D of the compound at pH 7.4 […] by HPLC based shake flask method.
Conditions: not given
Type of data set: physicochemical.
With `CN(Cc1ccc(CNc2ccnc3cc(C#N)ccc23)cc1)Cc1ccccn1`, the logD came out at 2.84.

Test system in a further data set: not listed separately
Description: Metabolic stability in BALB/c mouse liver microsomes assessed as parent compound remaining at 1 uM after 30 mins in presence of NADPH by LC-MS/MS analysis. Type of data set: ADME, microsome. As to conditions: read-out: Stability. In outline:
as §1
With `Cc1ncc2n1-c1ccc(Cl)cc1C(c1ccccc1F)=NC2` [MIDAZOLAM], the remaining at 0.5 h, 1 µM worked out at 1.33%.

With `CN(Cc1ccc(CNc2ccnc3cc(C#N)ccc23)cc1)Cc1ccccn1`, the remaining at 0.5 h, 1 µM was determined as 3.63%.

The next data set relates to Plasmodium falciparum. Description: Resistance index, ratio of IC50 for chloroquine-resistant synchronized trophozoite stage of Plasmodium falciparum 7G8 to IC50 for chloroquine-sensitive synchronized trophozoite stage of Plasmodium falciparum NF54. Type of data set: functional.
Conditions: not given
With `CN(Cc1ccc(CNc2ccnc3cc(C#N)ccc23)cc1)Cc1ccccn1`, the “Ratio IC50” value is 1.8.

Regarding `C[C@H]1[C@H](OC(=O)CCC(=O)O)O[C@@H]2O[C@@]3(C)CC[C@H]4[C@H](C)CC[C@@H]1[C@@]24OO3` [ARTESUNATE], the “Ratio IC50” value is on record as 1.4.

The subject of another data set is Plasmodium falciparum. Description: Antiplasmodial activity against chloroquine-resistant synchronized trophozoite stage of Plasmodium falciparum Dd2 after 48 hrs by NBT dye based LDH assay. Type of data set: functional. The following applies: Dd2, 48 h.
Compound `CN(Cc1ccc(CNc2ccnc3cc(C#N)ccc23)cc1)Cc1ccccn1` gave a negative-log IC50 (pIC50) of 6.84.

Compound `C[C@H]1[C@H](OC(=O)CCC(=O)O)O[C@@H]2O[C@@]3(C)CC[C@H]4[C@H](C)CC[C@@H]1[C@@]24OO3` [ARTESUNATE] showed a pIC50 of 7.84.

Test system in a further data set: not listed separately
The data set is described as follows: Inhibition of beta hematin formation by detergent based assay.
Conditions: not given
The method in brief: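 β-hematin formation from hematin in 1 M acetate buffer pH 4.9 with NP40 detergent, compound serially diluted from 20 mM DMSO stock; ~5 h at 37 °C. Free heme complexed with pyridine/acetone/HEPES pH 7.4 solution, absorbance at 405 nm; IC50 from dose-response curves.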
As for `CN(Cc1ccc(CNc2ccnc3cc(C#N)ccc23)cc1)Cc1ccccn1`, the pIC50 is 4.61.

Test system in another data set: not listed separately
The data set is described as follows: Kinetic solubility of compound in simulating fasting state biorelevant media at pH 6.5 after 2 hrs by shake flask method. Type of data set: physicochemical. The following applies: fasted-state simulating biorelevant medium, read-out: Kinetic_solubility.
On to `CN(Cc1ccc(CNc2ccnc3cc(C#N)ccc23)cc1)Cc1ccccn1`, for which the solubility kinetic at 2 h is 144 µM (≈ 56.5 µg/mL).

The subject of another data set is Liver. The data set is described as follows: Drug metabolism in BALB/c mouse liver microsomes assessed as N-dealkylation with oxidative deamination at 1 uM in presence of NADPH by mass spectrometric analysis.
Conditions: not given
Type of data set: ADME, microsome. In outline:
as §1
For orientation: Liver microsomes are vesicles of endoplasmic reticulum, rich in cytochrome P450 enzymes.
Consider `CN(Cc1ccc(CNc2ccnc3cc(C#N)ccc23)cc1)Cc1ccccn1`, for which the Drug metabolism result is on record as “Metabolite_Detected”.

The next data set deals with Liver. Description: Drug metabolism in BALB/c mouse liver microsomes assessed as oxidation of quinoline core or pyridyl ring at 1 uM in presence of NADPH by mass spectrometric analysis. Type of data set: ADME, microsome.
Conditions: not given
In outline:
as §1
Consider `CN(Cc1ccc(CNc2ccnc3cc(C#N)ccc23)cc1)Cc1ccccn1`, for which the Drug metabolism entry is listed as “Metabolite_Detected”.

The test system of a further data set is Plasmodium falciparum. The data set is described as follows: Decrease in hemozoine formation in chloroquine-sensitive synchronized ring stage of Plasmodium falciparum NF54 after 32 hrs by flow cytometric analysis.
Conditions: not given
Type of data set: functional. The method in brief: (§2)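 Sorbitol-synchronized (5%) ring-stage cultures exposed to compound at multiples of IC50 for 32 h; trophozoites freed with 0.05% saponin, PBS-washed, counted by hemocytometer and flow cytometry. Hypotonic lysis/sonication, then sequential SDS/pyridine fractionation into hemoglobin, free heme and hemozoin (SDS/NaOH) fractions; each measured by UV-vis as Fe(III) heme-pyridine complex.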
Take `CN(Cc1ccc(CNc2ccnc3cc(C#N)ccc23)cc1)Cc1ccccn1`: the Activity result is “Dose-dependent effect”.

The test system of another data set is Plasmodium berghei. Description: Antimalarial activity against chloroquine-sensitive Plasmodium berghei ANKA infected in C57BL/6 mouse assessed as supression of parasitemia at 30 mg/kg, po administered for 4 consecutive days starting at 2 hrs post infection by peter's test relative to control.
Conditions: not given
It is filed as functional. In outline:
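P. berghei ANKA passaged in C57BL/6 donor; test mice infected ip with 200 μL of 1 × 10⁷ parasitized erythrocytes in PBS. Oral dosing 30 mg/kg at 2 h post-infection, then daily D0–D3; PBS-dosed controls. Parasitemia read on D4 from Giemsa-stained, methanol-fixed tail thin films; suppression relative to control.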
Turning to `CN(Cc1ccc(CNc2ccnc3cc(C#N)ccc23)cc1)Cc1ccccn1`, the Activity is listed as 98%.

For a further data set, the system named is Plasmodium falciparum. Description: Increase in free heme levels in chloroquine-sensitive synchronized ring stage of Plasmodium falciparum NF54 after 32 hrs by flow cytometric analysis. It is filed as functional.
Conditions: not given
The method in brief: as §2
A general note: A flow cytometer gives signals particle by particle.
As to `CN(Cc1ccc(CNc2ccnc3cc(C#N)ccc23)cc1)Cc1ccccn1`, the Activity entry was “Dose-dependent effect”.

For a further data set, the system named is CHO. Description: Cytotoxicity against CHO cells by MTT assay. As to conditions: Cricetulus griseus. It is filed as cell-based. In outline: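 MTT assay on CHO cells. DMSO stock diluted in complete medium; 10-fold serial dilutions, 6 concentrations from 100 to 0.001 μg/mL; emetine reference; triplicate on each occasion. IC50 from non-linear fit of full dose-response curves.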
`CN(Cc1ccc(CNc2ccnc3cc(C#N)ccc23)cc1)Cc1ccccn1` showed a pIC50 of 4.95.

Another data set deals with Liver. Description: Drug metabolism in BALB/c mouse liver microsomes assessed as oxidation of aldehyde to carboxylic acid at 1 uM in presence of NADPH by mass spectrometric analysis.
Conditions: not given
It is filed as ADME, microsome. The method in brief: as §1
For the compound `CN(Cc1ccc(CNc2ccnc3cc(C#N)ccc23)cc1)Cc1ccccn1`, the Drug metabolism result is given as “Metabolite_Detected”.

A further data set relates to Liver. The data set is described as follows: Drug metabolism in BALB/c mouse liver microsomes assessed as aldehyde reduction at 1 uM in presence of NADPH by mass spectrometric analysis. Type of data set: ADME, microsome.
Conditions: not given
The method in brief:
as §1
`CN(Cc1ccc(CNc2ccnc3cc(C#N)ccc23)cc1)Cc1ccccn1`: the Drug metabolism entry is “Metabolite_Detected”.

In another data set the test system is Plasmodium falciparum. The data set is described as follows: Antiplasmodial activity against chloroquine-resistant synchronized trophozoite stage of Plasmodium falciparum 7G8 after 48 hrs by NBT dye based LDH assay. As to conditions: 7G8, 48 h. Type of data set: functional.
As to `CN(Cc1ccc(CNc2ccnc3cc(C#N)ccc23)cc1)Cc1ccccn1`, the pIC50 was 6.87.

Turning to `C[C@H]1[C@H](OC(=O)CCC(=O)O)O[C@@H]2O[C@@]3(C)CC[C@H]4[C@H](C)CC[C@@H]1[C@@]24OO3` [ARTESUNATE], the pIC50 was 8.11.

Test system in the next data set: not listed separately
Description: Intrinsic clearance in BALB/c mouse liver microsomes at 1 uM in presence of NADPH by LC-MS/MS analysis. Type of data set: ADME, microsome. The following applies: read-out: CLH. In outline: as §1
Regarding `Cc1ncc2n1-c1ccc(Cl)cc1C(c1ccccc1F)=NC2` [MIDAZOLAM], the CLint scaled at 1 µM was 85.5 L/h/kg.

For the compound `CN(Cc1ccc(CNc2ccnc3cc(C#N)ccc23)cc1)Cc1ccccn1`, the CLint scaled at 1 µM came out at 66.1 L/h/kg.

Test system in the next data set: not listed separately
The data set is described as follows: Half life in BALB/c mouse liver microsomes at 1 uM in presence of NADPH by LC-MS/MS analysis. It is filed as ADME, microsome.
Conditions: not given
In outline: as §1
As for `Cc1ncc2n1-c1ccc(Cl)cc1C(c1ccccc1F)=NC2` [MIDAZOLAM], the half-life – broadly, the time needed for the level to fall by half in the phase considered – at 1 µM worked out at 4.74 min.

`CN(Cc1ccc(CNc2ccnc3cc(C#N)ccc23)cc1)Cc1ccccn1`: the half-life at 1 µM worked out at 6.22 min.

For another data set, the system named is Plasmodium falciparum. Description: Increase in hemoglobin levels in chloroquine-sensitive synchronized ring stage of Plasmodium falciparum NF54 after 32 hrs by flow cytometric analysis. It is filed as functional.
Conditions: not given
The method in brief: as §2
Consider `CN(Cc1ccc(CNc2ccnc3cc(C#N)ccc23)cc1)Cc1ccccn1`, for which the Activity entry was “Dose-dependent effect”.

For the next data set, the system named is Plasmodium falciparum. Description: Resistance index, ratio of IC50 for chloroquine-resistant synchronized trophozoite stage of Plasmodium falciparum Dd2 to IC50 for chloroquine-sensitive synchronized trophozoite stage of Plasmodium falciparum NF54. It is filed as functional.
Conditions: not given
As for `CN(Cc1ccc(CNc2ccnc3cc(C#N)ccc23)cc1)Cc1ccccn1`, the “Ratio IC50” value was 1.9.

In the case of `C[C@H]1[C@H](OC(=O)CCC(=O)O)O[C@@H]2O[C@@]3(C)CC[C@H]4[C@H](C)CC[C@@H]1[C@@]24OO3` [ARTESUNATE], the “Ratio IC50” value was determined as 2.6.

The record behind these values is ChEMBL document CHEMBL4024765 (J Med Chem, 2017).
